MEKK2 mut-MEK5 – MEK5 binding signal on mutant MEKK2 PB1, primary screen, biochemical, multiplex bead flow cytometry, Alexa488-MEK5; Alexa488-MEK5 binding to MEKK2 mutant; percent response, % at 10 µM; actives 0.35% (n = 290,000); AID 1530, 2009; in the data active = percent response above about 24%, passing the limit was not always enough
MEKK3 PB1 HTS – modulators of MEKK3-MEK5 PB1 binding, primary screen, biochemical, wildtype MEKK3, multiplex bead flow cytometry, Alexa488-MEK5; actives 1.4% (n = 290,000); Mitogen-activated protein kinase kinase kinase 3 (Homo sapiens), Q99759; binding response (% of control), % at 10 µM; bead-based flow cytometry, Alexa488-MEK5 binding to MEKK3; actives lie on both sides; 0 = blocked by unlabeled MEK5, 100 = vehicle;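 active = binding response more than 3 SD above or below the average of its plate-row segment, actives on both sides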;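 note: Alexa488 bead fluorescence after subtracting the streptavidin-only scavenger bead signal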
Target sequence (Q99759 whole entry, looked up): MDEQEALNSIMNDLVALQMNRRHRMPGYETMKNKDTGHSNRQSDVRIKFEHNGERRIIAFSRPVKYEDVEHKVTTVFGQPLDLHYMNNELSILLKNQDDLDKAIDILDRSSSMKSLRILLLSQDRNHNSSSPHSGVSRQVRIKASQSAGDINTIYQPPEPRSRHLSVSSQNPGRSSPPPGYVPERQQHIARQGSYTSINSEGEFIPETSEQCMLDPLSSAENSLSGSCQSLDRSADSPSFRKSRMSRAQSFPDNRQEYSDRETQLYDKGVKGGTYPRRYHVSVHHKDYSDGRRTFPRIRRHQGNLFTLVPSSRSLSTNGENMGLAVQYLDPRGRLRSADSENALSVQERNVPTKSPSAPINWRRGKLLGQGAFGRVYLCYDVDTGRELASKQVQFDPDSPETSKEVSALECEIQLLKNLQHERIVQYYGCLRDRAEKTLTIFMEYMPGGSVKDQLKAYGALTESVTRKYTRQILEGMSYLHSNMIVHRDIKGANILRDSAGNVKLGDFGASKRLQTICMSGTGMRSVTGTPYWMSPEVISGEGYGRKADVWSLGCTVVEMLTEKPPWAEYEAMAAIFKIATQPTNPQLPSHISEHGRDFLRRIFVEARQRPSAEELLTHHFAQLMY
MEKK2wt PB1 HTS – modulators of MEK5 binding to wildtype MEKK2, primary screen, biochemical, multiplex bead flow cytometry, Alexa488-MEK5 | Alexa488-MEK5 binding to MEKK2 WT; actives lie on both sides | binding response (% of control), % at 10 µM | actives 1.1% (n = 290,000); in the data active = binding response below about 67% or above about 130%
UBC13 inh – UBC13 polyubiquitin chain formation inhibitors, primary screen, biochemical, TR-FRET, uHTS | Ubiquitin-conjugating enzyme E2 N (Homo sapiens), P61088 | inhibition, % at 20 µM | actives 0.47% (n = 330,000) | AID 485273, 2010; in the data active = inhibition above about 45%, passing the limit was not always enough
UCH37 inh – inhibitors of human UCH37 deubiquitinase, primary screen, biochemical, Ub-AMC cleavage, fluorescence | purified proteasome/UCH37 | actives 0.33% (n = 330,000) | Ubiquitin carboxyl-terminal hydrolase isozyme L5 (Homo sapiens), Q9Y5K5 | inhibition, % (test concentration not listed) | AID 588478, 2011;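 active = mean inhibition over replicate wells above about 20%, limit read from the data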;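 note: 0% = compound-free wells with enzyme and 100% = wells lacking proteasome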
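Test system – human UCH37 enzyme supplied as purified proteasome complex · Incubation – 30 min preincubation with enzyme, 25 min cleavage at room temperature · Detection – AMC fluorescence from Ub-AMC cleavage, excitation 355 nm, emission 460 nm · Benchmarks – no-proteasome wells (full inhibition) and compound-free wells (no inhibition)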
Apaf-1 inh – inhibitors of human Apaf-1 apoptosome, primary screen, biochemical, DEVD-Rh110 fluorescence, uHTS | Apoptotic protease-activating factor 1 (Homo sapiens), O14727 | reconstituted apoptosome caspase-3 activity | inhibition, % at 20 µM | actives 0.71% (n = 330,000); active = inhibition of at least 40% at 20 µM;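 note: plate controls were DMSO wells for no effect and DEVD-CHO caspase inhibitor wells for full effect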
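Material: biochemical Apaf-1 apoptosome reconstitution. Medium: Hepes buffer, pH 7.5. Also added: cytochrome c activation, bis-DEVD rhodamine 110 substrate. Timing: 30 min compound preincubation, 50 min activation, room temperature. Measured by: rhodamine 110 fluorescence at Ex 480/Em 540 nm.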
MEKK2wt confirm – modulators of MEK5 binding to wildtype MEKK2, confirmation, biochemical, single concentration, multiplex bead flow cytometry; actives 2.4% (n = 5,900); shares compounds with MEKK3 PB1 HTS; Alexa488-MEK5 binding to MEKK2 WT; actives lie on both sides; binding response (% of control), % at 10 µM; in the data active = binding response below about 16% or above about 210%; inactive = in between
MEKK2mut confirm – mutant MEKK2 PB1-MEK5 binding signal retest – biochemical, single concentration, multiplex bead flow cytometry, confirmation; actives 2% (n = 5,900); percent response, % at 10 µM; shares compounds with MEKK3 PB1 HTS; Alexa488-MEK5 binding to MEKK2 mutant; in the data active = percent response mostly above about 71%, no sharp cut-off; inactive = mostly below about 38%;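 note: higher means compound restores mutant binding toward wildtype level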
MEKK3 confirm – MEKK3 wild-type PB1 binding to MEK5, inhibitors, confirmation, biochemical, bead multiplex flow cytometry, single concentration, wildtype; shares compounds with MEKK3 PB1 HTS; Alexa488-MEK5 binding to MEKK3; stronger effect = lower value; binding response (% of control), % at 10 µM; actives 1.8% (n = 5,900);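 active = binding response below 72% of control, or above a set upper limit, though filed actives all read lower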;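 note: 100% = DMSO only wells and 0% = binding blocked by excess unlabeled MEK5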
Casp3 counter – CASP3 inhibitor validation, counterassay for project on UBE2N polyubiquitination blockers, biochemical, one dose. Recombinant caspase-3, Caspase-Glo 3/7 luminescence, 60 min. actives 4% (n = 1,400). shares compounds with UBC13 inh. inhibition, % at 20 µM. AID 488856, 2010;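 active = mean inhibition across replicates above about 26%, limit read from the data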;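 note: plate controls were DMSO with caspase-3 for no effect and DMSO wells lacking enzyme for full effect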
UBC13 conf – UBC13 polyubiquitination inhibitors, single-point retest, confirmation, biochemical, TR-FRET, single concentration; shares compounds with UBC13 inh; inhibition, % at 10 µM; actives 68% (n = 1,400); AID 488859, 2010; in the data active = inhibition above about 45%
Apaf-1 inh conf – Apaf-1 inhibitors, single-dose retest, confirmation, biochemical, fluorescence, DEVD-Rh110, 20 µM; shares compounds with Apaf-1 inh; reconstituted apoptosome, caspase-3 DEVD-Rh110 fluorescence; inhibition, % at 20 µM; actives 25% (n = 1,800); AID 504614, 2011;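 active = mean inhibition of at least 40% at 20 µM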;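 note: plate controls were DMSO wells for no effect and DEVD-CHO caspase inhibitor control wells for full effect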
Rh110 interf inh – Rh110 fluorescence interference by putative Apaf-1 inhibitors, confirmation, artefact control for Apaf-1 inhibitor project, biochemical, 20 µM. shares compounds with Apaf-1 inh. quenched caspase reaction. activation (fluorescence interference), % at 20 µM. 1,800 tested, under 10 active. AID 504615, 2011;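 active = signal rise of 40% or more at 20 µM, treated as a fluorescence artifact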
Fluor interf inh – fluorescence interference of Apaf-1 inhibitor hits, dose response, artefact control for Apaf-1 inhibitor project | IC50, µM | shares compounds with Apaf-1 inh | 460 tested, under 10 active | fluorescence interference counterscreen, Apaf-1 assay format; call rule not given here
UCH37 reconfirm – retest of human UCH37 deubiquitinase inhibitors, confirmation, biochemical, Ub-AMC cleavage rate, fluorescence; Proteasome-bound UCH37; inhibition, % at 20 µM; AID 624100, 2012; shares compounds with UCH37 inh; actives 27% (n = 480);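 active = average inhibition over replicates above about 50%, so the earlier screening hit is confirmed, limit read from the data; inactive = the rest, counted as false positives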;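 note: based on cleavage rate fitted by regression over a 30 min kinetic read; 0% = proteasome plus Ub-AMC and 100% = Ub-AMC without proteasome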
Active calls of the source: *; i = inactive; . = no result given; [ ] = remark or other dose. Sampled rows, rich in hits. Any-hit rate of the full collection: about 3%.

SMILES	MEKK2 mut-MEK5	MEKK3 PB1 HTS	MEKK2wt PB1 HTS	UBC13 inh	UCH37 inh	Apaf-1 inh	MEKK2wt confirm	MEKK2mut confirm	MEKK3 confirm	Apaf-1 inh conf	Rh110 interf inh	UCH37 reconfirm	others
CC(=O)[C@]1(O)Cc2c(O)c3c(c(O)c2[C@@H](O[C@H]2C[C@H](N)[C@H](O)[C@H](C)O2)C1)C(=O)c1ccccc1C3=O	30*	105	25*	-406	6	47*	104	2	101	15	-32	.
CCN1/C(=C/c2ccc3cc(C)ccc3[n+]2CC)Sc2ccccc21	-7	68	14*[inhibitor]	i	36*	37	39	-26	81	.	.	44
FC(F)(F)c1cc(CCN2CCNC[C@@H]2Cc2ccccc2)cc(C(F)(F)F)c1	15	113	146*	64*	0	57*	136	39	111	21	8	.	Casp3 counter=0;UBC13 conf=51*
Cc1ccc(C)c(OCCCC(=O)NC2CCCCC2)c1	3	103	104	-5	2	8	.	.	.	.	.	.
COc1ccc(/C=N/Nc2cc(C)nc3ccc(Br)cc23)cc1	73*	106	214*	61*	.	55*	245*	120*	107	24	-1	.	Casp3 counter=4;UBC13 conf=85*
CC1CN(C(=O)c2cccc(Oc3ccccc3)c2)CC(C)O1 (stereo not given)	5	101	107	3	1	0	.	.	.	.	.	.
Cc1nc(-c2cccc(NC(=O)c3ccc(-n4cccn4)cc3)c2)cs1	.	.	.	5	0	1	.	.	.	.	.	.
CCOC(=O)c1c(-c2ccc(-c3ccccc3)cc2)csc1NC(=O)CNCCN(C)C	69*	117	286*	79*	25*	42*	238*	141*	115	47*	5	84*	Casp3 counter=-4;UBC13 conf=85*;Fluor interf inh=>100
Fc1cccc(Nc2nc3ccccc3n3nnnc23)c1	3	107	105	5	-27	9	.	.	.	.	.	.
CCOc1ccc(NC(=O)CN(C)C(=O)c2ccccc2SCC(=O)N2CCCC2)cc1OCC	.	.	.	4	1	19	.	.	.	.	.	.
CCN1/C(=C/C=C/C=C/C=C/c2sc3ccccc3[n+]2CC)Sc2ccccc21	-15	30*[inhibitor]	72*[inhibitor]	25	54*	2	136	60	61*	.	.	69*
CCNc1nnc(CSc2nc3ccccc3s2)s1	0	84	102	10	1	5	.	.	.	.	.	.
COC(=O)Nc1ccc(S(=O)(=O)N(CCO)CC(F)(F)C(F)F)cc1	0	100	102	-9	2	17	.	.	.	.	.	.
CC(=O)c1sc(NC(=O)c2cc(S(=O)(=O)N3CCOCC3)ccc2F)nc1C	.	.	.	-9	4	4	.	.	.	.	.	.
O=C(c1ccc(N2CCOCC2)cc1[N+](=O)[O-])N1CCOCC1	-3	97	100	-9	5	-6	.	.	.	.	.	.
CC[C@]1(c2cccc(C)c2)C(=O)N(C(=O)OC)N1C(=O)OC	59*	105	66*	-6	35*	8	98	2	102	.	.	-6
Cc1ccc(OCC(O)Cn2c(N)nc3c2c(=O)n(C)c(=O)n3C)cc1 (stereo not given)	-9	99	98	7	1	-8	.	.	.	.	.	.
O=C1c2ccccc2-c2nc3ccccc3nc21	-27	67*[inhibitor]	72	-104	45*	-6	94	-7	99	.	.	23
COCC(=O)O[C@]1(CCN(C)CCCc2nc3ccccc3[nH]2)CCc2cc(F)ccc2[C@@H]1C(C)C	19	118	172*	67*	3	54*	136	21	107	23	4	.	Casp3 counter=-2;UBC13 conf=60*
COCCn1nnnc1CN(Cc1cccnc1)Cc1cc2cc(OC)ccc2[nH]c1=O	2	102	103	.	-29	.	.	.	.	.	.	.
Cc1cc(NC(=O)CN2C(=O)NC(C)(c3ccccc3)C2=O)no1 (stereo not given)	-1	99	97	2	3	-6	.	.	.	.	.	.
COc1ccccc1C1/C(=C(\O)c2ccc3c(c2)OCCO3)C(=O)C(=O)N1CCCn1ccnc1 (stereo not given)	5	98	103	-18	42*	45*	.	.	.	12	-1	33
CC(=O)c1cccc(NC(=O)CSCc2ccc(Br)cc2)c1	-7	83	71	8	2	0	.	.	.	.	.	.
CCCCCc1ccc(OCCCC[n+]2ccc(C)cc2)c(CCCCC)c1	16	106	186*	42	29*	56*	177	40	110	37	12	43

Bioassay records from PubChem BioAssay.
